Laboratory results as given in ChEMBL document CHEMBL1135526, “Discovery of 2-phenylamino-imidazo[4,5-h]isoquinolin-9-ones: a new class of inhibitors of lck kinase” (J Med Chem, 2002).
Active and inactive are the calls of the source. The rule behind the calls is not given here.

Key:
[1] = biological target: cAMP-dependent protein kinase (PKA) (Homo sapiens) (UniProt P22694+P17612+P22612); assay: Inhibition of Protein kinase A (PKA) - No inhibition at 500 uM; format: protein assay
[2] = tested on: Jurkat; assay: Inhibition of calcium release in Jurkat cells; format: functional, cell-based; conditions: Homo sapiens
Outline: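 Jurkat cells were washed, loaded with Fluo-3 (2 μM final), then held in HBSS with Ca/Mg, HEPES, probenecid and 1% FBS at pH 7.4, giving 3 × 10⁵ cells/mL final. Compound was added for 15 min at room temperature. Anti-CD3 (clone X35, 0.25 μg/mL final) was then added and fluorescence followed for 13 min. EC50 is the mean of ≥2 experiments in duplicate ± SD.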

[3] = biological target: MAP kinase p38 (Homo sapiens) (UniProt O15264+Q15759+Q16539+P53778); assay: Inhibition of Mitogen-activated protein kinase p38 - No inhibition at 10 ug/mL; format: protein assay
[4] = Inhibition of Extracellular signal-regulated kinase (Erk) - No inhibition at 100 ug/mL
[5] = biological target: Tyrosine-protein kinase Lck (Homo sapiens, UniProt P06239); assay: Inhibitory activity against recombinant human p56 Lck tyrosine kinase
Sequence of Tyrosine-protein kinase Lck (P06239 whole entry): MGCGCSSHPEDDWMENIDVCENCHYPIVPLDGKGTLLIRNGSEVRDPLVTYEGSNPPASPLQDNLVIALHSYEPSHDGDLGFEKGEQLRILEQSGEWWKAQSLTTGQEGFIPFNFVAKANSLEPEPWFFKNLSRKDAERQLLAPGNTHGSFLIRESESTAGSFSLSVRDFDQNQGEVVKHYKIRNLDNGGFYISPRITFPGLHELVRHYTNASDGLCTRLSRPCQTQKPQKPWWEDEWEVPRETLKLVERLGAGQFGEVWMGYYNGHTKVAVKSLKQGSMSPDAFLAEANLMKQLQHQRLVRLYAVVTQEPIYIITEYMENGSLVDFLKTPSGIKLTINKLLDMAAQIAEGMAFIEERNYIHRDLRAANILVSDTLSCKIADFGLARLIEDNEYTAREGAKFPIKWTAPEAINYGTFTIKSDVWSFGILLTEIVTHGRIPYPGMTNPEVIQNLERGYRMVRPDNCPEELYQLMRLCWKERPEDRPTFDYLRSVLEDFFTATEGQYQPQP

[6] = biological target: T1, Tyrosine-protein kinase ZAP-70 (Homo sapiens, UniProt P43403); assay: Inhibition of Zeta-chain (TCR) associated protein kinase 70 kDa (ZAP70) with 1 uM ATP
T1 sequence (P43403 whole entry): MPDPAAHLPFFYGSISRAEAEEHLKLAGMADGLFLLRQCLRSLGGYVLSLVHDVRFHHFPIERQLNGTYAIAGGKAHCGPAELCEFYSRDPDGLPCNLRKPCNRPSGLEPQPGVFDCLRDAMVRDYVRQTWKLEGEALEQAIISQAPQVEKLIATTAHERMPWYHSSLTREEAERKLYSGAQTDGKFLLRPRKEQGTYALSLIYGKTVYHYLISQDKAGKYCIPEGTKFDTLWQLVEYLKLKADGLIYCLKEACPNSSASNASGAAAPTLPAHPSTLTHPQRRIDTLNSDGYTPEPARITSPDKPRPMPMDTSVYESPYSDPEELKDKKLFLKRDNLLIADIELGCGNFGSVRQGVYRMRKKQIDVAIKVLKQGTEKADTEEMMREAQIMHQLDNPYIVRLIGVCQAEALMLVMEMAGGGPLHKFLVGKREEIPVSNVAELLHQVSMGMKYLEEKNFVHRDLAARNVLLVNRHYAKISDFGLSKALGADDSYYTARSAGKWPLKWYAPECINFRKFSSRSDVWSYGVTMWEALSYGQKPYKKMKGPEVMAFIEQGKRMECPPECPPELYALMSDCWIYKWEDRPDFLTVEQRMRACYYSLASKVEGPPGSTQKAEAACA
Outline: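 Radiometric kinase assay with enzyme amount set to give a linear response over the reaction period. ATP at 1 μM final with γ³³P-ATP at 20 Ci/mmol. Compounds from 5 mg/mL DMSO stock, final 200 to 1 μg/mL for IC50. Reactions started with enzyme, run 60 min at 30 °C, stopped with TCA/pyrophosphate, filter-harvested, and counted by scintillation.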

[7] = biological target: Proto-oncogene tyrosine-protein kinase Src (Homo sapiens, UniProt P12931); assay: Inhibition of c-SRC with 1 uM ATP
Sequence of Proto-oncogene tyrosine-protein kinase Src (P12931 2-536 limits assumed): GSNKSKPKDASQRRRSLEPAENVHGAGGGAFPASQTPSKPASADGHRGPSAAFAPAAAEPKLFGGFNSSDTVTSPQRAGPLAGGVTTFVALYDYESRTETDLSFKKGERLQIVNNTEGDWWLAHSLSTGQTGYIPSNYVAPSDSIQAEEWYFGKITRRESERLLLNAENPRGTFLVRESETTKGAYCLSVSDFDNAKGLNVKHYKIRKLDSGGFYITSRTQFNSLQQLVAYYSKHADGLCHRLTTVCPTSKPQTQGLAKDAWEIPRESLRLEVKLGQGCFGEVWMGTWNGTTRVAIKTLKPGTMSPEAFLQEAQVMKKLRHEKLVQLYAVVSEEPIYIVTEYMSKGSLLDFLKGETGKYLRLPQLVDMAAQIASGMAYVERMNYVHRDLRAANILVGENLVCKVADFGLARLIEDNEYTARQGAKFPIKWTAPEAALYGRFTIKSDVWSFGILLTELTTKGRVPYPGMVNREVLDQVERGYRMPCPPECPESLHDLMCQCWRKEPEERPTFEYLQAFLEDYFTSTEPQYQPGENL
Outline: (§1)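 Enzyme amount for each kinase chosen to give a linear response over the whole reaction period. Inhibition was read as IC50 or as the highest concentration tested.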

[8] = biological target: Epidermal growth factor receptor (Homo sapiens, UniProt P00533); assay: Inhibition of Epidermal growth factor receptor
Sequence of Epidermal growth factor receptor (P00533 whole entry): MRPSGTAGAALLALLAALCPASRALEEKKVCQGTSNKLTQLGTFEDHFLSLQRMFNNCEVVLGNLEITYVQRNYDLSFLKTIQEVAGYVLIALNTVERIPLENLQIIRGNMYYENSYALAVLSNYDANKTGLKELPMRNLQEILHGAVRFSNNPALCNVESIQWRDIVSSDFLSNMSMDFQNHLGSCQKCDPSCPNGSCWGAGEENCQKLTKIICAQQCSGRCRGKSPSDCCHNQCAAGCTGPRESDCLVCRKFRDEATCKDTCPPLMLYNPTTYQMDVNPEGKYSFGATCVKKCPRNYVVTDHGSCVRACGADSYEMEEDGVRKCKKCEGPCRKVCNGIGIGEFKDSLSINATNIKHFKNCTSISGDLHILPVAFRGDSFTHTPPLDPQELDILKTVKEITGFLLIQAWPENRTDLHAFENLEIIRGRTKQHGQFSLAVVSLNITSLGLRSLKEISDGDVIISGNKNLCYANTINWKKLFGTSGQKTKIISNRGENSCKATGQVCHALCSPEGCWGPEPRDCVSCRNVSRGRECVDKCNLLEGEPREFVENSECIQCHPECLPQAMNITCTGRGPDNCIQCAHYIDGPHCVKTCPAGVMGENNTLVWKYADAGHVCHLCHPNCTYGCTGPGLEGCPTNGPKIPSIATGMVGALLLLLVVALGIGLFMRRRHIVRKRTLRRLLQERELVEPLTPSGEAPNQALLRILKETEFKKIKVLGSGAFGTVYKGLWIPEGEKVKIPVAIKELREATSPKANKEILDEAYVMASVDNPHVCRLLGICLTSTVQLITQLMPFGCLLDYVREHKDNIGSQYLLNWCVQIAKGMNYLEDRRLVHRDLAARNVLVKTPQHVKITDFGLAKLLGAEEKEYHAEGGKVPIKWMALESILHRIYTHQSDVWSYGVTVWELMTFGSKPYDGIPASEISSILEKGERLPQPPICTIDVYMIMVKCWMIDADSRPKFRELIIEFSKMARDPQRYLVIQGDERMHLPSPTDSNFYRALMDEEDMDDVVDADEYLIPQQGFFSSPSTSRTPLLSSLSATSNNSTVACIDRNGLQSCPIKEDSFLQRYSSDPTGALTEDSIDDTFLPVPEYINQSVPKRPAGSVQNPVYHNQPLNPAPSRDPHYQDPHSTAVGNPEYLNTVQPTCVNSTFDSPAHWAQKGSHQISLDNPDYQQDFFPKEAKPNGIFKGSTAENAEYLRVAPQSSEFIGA

[9] = biological target: Tyrosine-protein kinase SYK (Homo sapiens, UniProt P43405); assay: Inhibition of Syk tyrosine kinase; outline: as §1

Structure (SMILES) | EC50 [2] [nM] | IC50 [5] [nM] | other results
Cc1nc(O)c2c(ccc3[nH]c(Nc4c(Cl)cccc4Cl)nc32)c1C | 190 |  | NI [1]: inactive; NI [3]: inactive; NI [4]: inactive
CN1C(=O)c2c(ccc3nc(Nc4c(Cl)cccc4Cl)[nH]c23)C(C)(C)C1=O |  | 9600 | 
Cc1[nH]c(=O)c2c(ccc3nc(Nc4c(Cl)cccc4Cl)[nH]c32)c1C |  | 26 | IC50 [6]: 80000 nM; IC50 [7]: 12 nM; IC50 [8]: 100000 nM; IC50 [9]: > 100000 nM
CC1(C)C(=O)NC(=O)c2c1ccc1[nH]c(Nc3c(F)cccc3F)nc21 |  | 11000 | 
Cc1nc(O)c2c(ccc3[nH]c(Nc4c(Cl)cc(Cl)cc4Cl)nc32)c1C | 420 | 18 | 
CC(C)CC1(C)C(=O)NC(=O)c2c1ccc1nc(Nc3c(Cl)cccc3Cl)[nH]c21 (stereo not drawn) |  | 5100 | 
Cc1cccc(Cl)c1Nc1nc2c3c(ccc2[nH]1)C(C)(C)C(=O)NC3=O | 2900 | 770 | 
CC1(C)C(=O)NC(=O)c2c1ccc1nc(Nc3ccc(Cl)cc3Cl)[nH]c21 |  | > 40000 | 
CC1(C)C(=O)NC(=O)c2c1ccc1nc(Nc3c(Br)cc(Br)cc3Br)[nH]c21 | 7300 | 600 | 
CC1(C)C(=O)NC(=O)c2c1ccc1[nH]c(Cc3c(Cl)cccc3Cl)nc21 |  | 9600 | 
Cc1cccc(Cl)c1Nc1nc2c(ccc3c(C)c(C)nc(O)c32)[nH]1 | 340 | 27 | 
CC1(C)C(=O)NC(=O)c2c1ccc1nc(Nc3c(Cl)cccc3Cl)[nH]c21 | 9700 | 460 | 
CC1(C)CNC(=O)c2c1ccc1nc(Nc3c(Cl)cccc3Cl)[nH]c21 | 5200 | 1100 | 
CC1(C)C(=O)NC(=O)c2c1ccc1nc(Nc3ccc(Cl)cc3)[nH]c21 |  | > 40000 | 
CCc1cccc(CC)c1Nc1nc2ccc3c(c2[nH]1)C(=O)NC(=O)C3(C)C |  | > 40000 | 
Cc1cccc(C)c1Nc1nc2ccc3c(c2[nH]1)C(=O)NC(=O)C3(C)C | 4600 | 460 | 
CN(c1nc2c3c(ccc2[nH]1)C(C)(C)C(=O)NC3=O)c1c(Cl)cccc1Cl |  | 2500 | 
O=C1NCCc2ccc3[nH]c(Nc4c(Cl)cccc4Cl)nc3c21 | 1800 | 380 | 
Cc1[nH]c(=O)c2c(ccc3[nH]c(Nc4ccccc4Cl)nc32)c1C |  | 150 | 
CC1(C)C(=O)NC(=O)c2c1ccc1[nH]c(Nc3c(Cl)c(Cl)cc(Cl)c3Cl)nc21 |  | > 40000 | 
CC1(C)CNCc2c1ccc1[nH]c(Nc3c(Cl)cccc3Cl)nc21 |  | > 40000 | 
CCC1(CC)C(=O)NC(=O)c2c1ccc1[nH]c(Nc3c(Cl)cccc3Cl)nc21 |  | 5900 | 
Cc1nc(O)c2c(ccc3[nH]c(Nc4c(Br)cc(Br)cc4Br)nc32)c1C | 610 | 25 | 
CC1(C)C(=O)NC(=O)c2c1ccc1[nH]c(Nc3c(Cl)cc(Cl)cc3Cl)nc21 | 4300 | 730 | 
CC1(C)C(=O)NC(=O)c2c1ccc1nc(Nc3ccccc3Cl)[nH]c21 |  | > 40000 | 
Cn1c(Nc2c(Cl)cccc2Cl)nc2c3c(ccc21)C(C)(C)C(=O)NC3=O |  | 2500 | 
